Assay results as given in the EternaBench riboswitch data.

Test system: MS2 coat protein
Assay: apparent Kd, MS2 coat protein; higher = weaker binding; RNA-MaP array; tryptophan 2.4 mM where present
How it was run: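 Binding was read on Illumina sequencing-chip clusters where stalled E. coli RNA polymerase had transcribed each design. A titration of SNAP-549-labelled MS2 coat protein began at 0.7 or 1.5 nM and doubled to 3 µM, once without ligand and once with constant ligand, in 100 mM Tris-HCl pH 7.5, 80 mM KCl, 4 mM MgCl2, BSA, DTT, yeast tRNA and Tween-20. The apparent Kd is the median of filtered per-cluster binding-curve fits, based on green signal normalised to red-channel RNA signal and control-cluster median Fmax.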

[1] = designed as: ON switch for tryptophan, no ligand
[2] = ligand present: tryptophan, designed as: ON switch for tryptophan
[3] = designed as: OFF switch for tryptophan, no ligand
[4] = ligand present: tryptophan, designed as: OFF switch for tryptophan

| Sequence | apparent Kd [1] [nM] | apparent Kd [2] [nM] | apparent Kd [3] [nM] | apparent Kd [4] [nM] |
| --- | --- | --- | --- | --- |
| AUAACAUGAGGAUCACCCAUGUAUUGGUUACGAGGACCGGUACGGCCGCCACUCGUAUUAUAGUGGUAUUUUGUUUAUAUGAUAA | 12.6 | 14.1 |  |  |
| UAAACUACACAUGAGGAUCACCCAUGUGGCCGAGGACCGGUACGGCCGCCACUCGUGUGUUAAUAAAAGAACUGCAAGAUUCUUU | 126 | 92.6 |  |  |
| GCAUCCUAGUCGGCCGCCACUGGUACGAACACCUUCACCCGUGUGCACAUGAGGAUCACCCAUGUUAGGACCGGGACUAGGAUGC | 8.2 | 7.99 |  |  |
| UAUCGUCAGACGGCCGCCACUAGAACAUGAGGAUCACCCAUGUACGGCCGCCCGGUAUGGGUGUCUAGGACCGGGUCUGACGAAU |  |  | 30.4 | 39 |
| AUAUAUACAUGAGGAUCACCCAUGUUAUUACGAGGACCGGUACGGCCGCCACUCGAUAGAGUAGAAGUAAAUUUUAAUUCAUGUA | 14.5 | 13 |  |  |
| GGGCGCGUGGACCGGCGUGCUCCGCUCCGUCGAGGACCGGUACGGCCGCCACUCGACAUGAGGAUCACCCAUGUGUGAGCUCGCG |  |  | 55.2 | 281 |
| UGUCAGCGAAAGUUGACAUGCAGUGCCGGUCGAGGACCGGUACGGCCGCCACUCGAUCUCUCGUACAUGAGGAUCACCCAUGUCG | 13.4 | 13.8 |  |  |
| AGCUACUCGUUCCUCAUGUACGAGUGGCAACGAGGACCGGUACGGCCGCCACUCGAAUAAACAUGAGGAUCACCCAUGUACAAAU | 54.6 | 120 |  |  |
| AGUACAUGAGGAUCACCCAUGUGCCGGUAACGAGGACCGGUACGGCCGCCACUCGAUGUACCUCAAUUUGAUUGAGAUAAGAAAA | 41 | 17.4 |  |  |
| GCCGCGGCCGCGAUACACAUGGGUAUGUAACGAGGACCGGUACGGCCGCCACUCGAGAUAAUGUACAUGAGGAUCACCCAUGUAC |  |  | 11.5 | 13.3 |
| AACAUACAAUAAUAGGUGGAUAUAAGGCGGCGAGGACCGGUACGGCCGCCACUCGCGUACAUGAGGAUCACCCAUGUCUGAAACU | 23.2 | 28.1 |  |  |
| UUAUAAGUACCGGUCCUCAGAUCCUCAUGACGAGGACCGGUACGGCCGCCACUCGAAACAUGAGGAUCACCCAUGUAAUAAUAAU |  |  | 24.2 | 21.5 |
| GAUUAAACAUGAGGAUCACCCAUGUAUAUACGAGGACCGGUACGGCCGCCACUCGUAAACGAGUAUCCUCGAAUAAACAUGAUAA | 134 | 42.7 |  |  |
| UUCUUUGACGAUCUGGGUUUACCAGAUCGACGAGGACCGGUACGGCCGCCACUCGUGUUUUCUUUACAUGAGGAUCACCCAUGUU | 16.4 | 15.6 |  |  |
| AAUGUAUGGCACAUGAGGAUCACCCAUGUGCGAGGACCGGUACGGCCGCCACUCGGUCCUGGGAUCUUACCACUAUACAUUAAUG |  |  | 10 | 13.1 |
| AAAGCCACUUCGGCCGCCACUACAACAUGAGGAUCACCCAUGUACCUCGUGUACGGUCCGAGGAGUAGGACCGGGAAGUGGUGGA | 132 | 52.8 |  |  |
| AUGCAGAGCACGGCCGCCACUCCAUGUAUACAUGAGGAUCACCCAUGUAAUUUGUAUUUUUUAUAGAGGACCGGGUGAAAUGCAA | 34.3 | 18.2 |  |  |
| UUUGACGGCGAUCUGGGUUUACCAGAUCGGCGAGGACCGGUACGGCCGCCACUCGUGUUUCUUUGACAUGAGGAUCACCCAUGUA | 39.1 | 18.4 |  |  |
| GAUAUGGAAACAUGUCAGAUCCUUACCGGUCGAGGACCGGUACGGCCGCCACUCGAAAAUAAUAAACAUGAGGAUCACCCAUGUA |  |  | 14.4 | 32 |
